The target of test [1] is T1, Med15 ABD2 (Saccharomyces cerevisiae, UniProt P19659).
T1 sequence (P19659 277-368): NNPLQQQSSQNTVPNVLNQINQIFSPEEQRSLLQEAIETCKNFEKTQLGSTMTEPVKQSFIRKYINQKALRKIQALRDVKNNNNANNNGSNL
Nature of the test: ITC binding, Med15 ABD2. Particulars: 20 mM KH2PO4 (pH 7.5), 200 mM KCl, nAD 0.111 mM vs ABD2 1.60 mM, ABD2 0.224 mM vs cAD 2.35 mM, not measurable due to weak binding or low heats of binding. Also on record: species or system S. cerevisiae.

Test [2] has as its target T2, Med15 ABD3 (Saccharomyces cerevisiae, UniProt P19659).
T2 sequence (P19659 484-651): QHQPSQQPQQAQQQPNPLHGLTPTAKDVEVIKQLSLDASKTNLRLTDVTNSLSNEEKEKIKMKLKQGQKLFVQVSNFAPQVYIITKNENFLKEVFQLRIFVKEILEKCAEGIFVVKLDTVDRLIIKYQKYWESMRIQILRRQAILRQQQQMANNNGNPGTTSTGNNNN
Nature of the test: ITC binding, Med15 ABD3. Further details: species or system S. cerevisiae. Particulars: 20 mM KH2PO4 (pH 7.5), 200 mM KCl, nAD 0.111 mM vs ABD3 1.12 mM, ABD3 0.236 mM vs cAD 2.35 mM, single binding site model. An outline of the steps:
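ITC was run on a MicroCal ITC200 in 20 mM KH2PO4 (pH 7.5), 200 mM KCl. In one run, Gcn4 nAD in the cell (0.111 mM) was titrated with Med15 ABD3 from the syringe (1.12 mM). In the other, ABD3 in the cell (0.236 mM) was titrated with Gcn4 cAD (2.35 mM). Data were fitted with a single binding site model.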

Test [3] deals with T1, Med15 ABD2. Put plainly: Fluorescence polarization binding, Med15 ABD2. Also on record: species or system S. cerevisiae. The gist of the method: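 Gcn4 AD peptides (nAD, cAD, tAD) labelled with Oregon Green 488 were titrated with Med15 ABD2, giving 15 concentrations spanning 0–250 μM for tAD. Proteins were size-exclusion purified into 20 mM KH2PO4 (pH 7.5), 200 mM KCl. Polarization was measured on a Beacon 2000. Kd was fitted with a one-site total binding model including a nonspecific term and background.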
For orientation: In fluorescence polarisation assays a small probe gives low polarisation when free and higher when bound to something large.

In test [4] the target is T3, Med15 ABD1 (Saccharomyces cerevisiae, UniProt P19659).
T3 sequence (P19659 158-238 limits assumed): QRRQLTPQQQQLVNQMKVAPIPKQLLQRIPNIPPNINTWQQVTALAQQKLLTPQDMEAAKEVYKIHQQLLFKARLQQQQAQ
Nature of the test: NMR competition: unlabeled cAD added to 15N-tAD + ABD1. Type of test: binding, S. cerevisiae. Particulars: (1H,15N)-HSQC.

The target of test [5] is T3, Med15 ABD1. The note with it: ITC; 20 mM KH2PO4 (pH 7.5), 200 mM KCl; cAD; ref Brzovic et al., 2011; cited from earlier work.
Test [6] addresses T4, Med15 KIX (Saccharomyces cerevisiae, UniProt P19659).
T4 sequence (P19659 6-91): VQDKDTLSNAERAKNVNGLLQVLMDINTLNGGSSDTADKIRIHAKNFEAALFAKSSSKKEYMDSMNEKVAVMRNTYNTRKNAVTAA
The note with it: FP; Oregon Green 488-labeled Gcn4 peptide; ref Herbig et al., 2010; cited from earlier work.

In test [7] the target is T3, Med15 ABD1. The note with it: ref Brzovic et al., 2011; cited from earlier work.

Entries after “also recorded” stand apart in the source; their conditions may differ. No end group written: not given here.

The values below come from PMC5908246 (Cell reports, 2018).

For the sequence “STDSTPMFEYENLEDNSKEWTSLFDNDIPVTTDD [cAD]”, the Kd result in test [1] is given as “unable to measure”; in test [2], “unable to measure”; in test [6], “neither nAD nor cAD showed detectable KIX binding; also recorded: unable to measure”. In test [3], the “weaker binding (cAD to ABD2) than the other pairwise interactions” value is listed as ~ 10 fold. The “affinity for ABD2 (in words)” value in test [3] (compared with nAD or tAD) is recorded as “substantially weaker affinity”. Moreover, the “competition with 15N-tAD for ABD1” value in test [4] was “cAD can compete off both cAD and nAD residues”. Further, the ΔS in test [5] is given as 4.58 cal/mol/deg. Moreover, in test [7], the “helical structure upon ABD1 binding, residues 117–125” value is given as “adopt helical structure”.
